# Activity calls are given as the source filed them. The rule behind the calls is not given here.
# What was measured:
# [1] = Binding affinity to CaCAM
# [2] = molecular target: Nitric oxide synthase, inducible (Rattus norvegicus) (UniProt Q06518); experiment: Inhibition of iNOS in LPS-treated Wistar rat lung tissue homogenate assessed as conversion of L-[3H]arginine to L-[3H]citrulline at 1 mM by liquid scintillation spectroscopy
# Summary of the method: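 iNOS induced in Wistar rats by LPS 20 mg/Kg i.v.; lungs taken 8 h later, homogenized in ice-cold Tris-HCl pH 7.6 with protease inhibitors, then incubated with 10 mM EDTA to remove nNOS activity. Conversion of L-[3H]-arginine to L-[3H]-citrulline at 37 °C for 30 min with NADPH, compound 1 mM final; Dowex separation, scintillation counting.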
# [3] = molecular target: Nitric oxide synthase 1 (Rattus norvegicus) (UniProt P29476); experiment: Inhibition of nNOS in Wistar rat striata tissue homogenate assessed as conversion of L-[3H]arginine to L-[3H]citrulline at 1 mM by liquid scintillation spectroscopy; format: tissue-based; conditions: Striatum
# Summary of the method: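 Male Wistar rats killed by cervical dislocation; fresh striata homogenized in Tris-HCl pH 7.6 with protease inhibitors, spun 1000g 5 min. Supernatant incubated 30 min at 37 °C with 10 µM L-arginine plus 50 nM L-[3H]-arginine, CaCl2, BH4, FAD, NADPH 0.75 mM final; compound 1 mM final in DMSO. Dowex-50W separation; citrulline by scintillation; NADPH-omitted blank subtracted. Three experiments in triplicate, four striata each.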
# [4] = molecular target: Nitric oxide synthase 1 (Mus musculus) (UniProt Q9Z0J4); experiment: Inhibition of constitutive mitochondrial NOS in stantia nigra isolated from MPTP-induced parkinson's disease C57/Bl6 mouse model assessed as L-[3H]citrulline per mg of protein at 20 mg/kg, b.w 1 hr before MPTP challenge after 32 hrs by liquid scintillation spectroscopy; format: organism-based; design: dose 20 mg/kg
# Summary of the method: (§1)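 C57/Bl6 mice (22–28 g) given MPTP 15 mg/kg s.c. at 0, 2, 4, 6, 24, 26 and 28 h; single compound dose 20 mg/kg b.w. 1 h before first MPTP; controls got ethanol/saline vehicle. Killed 32 h after treatments; substantia nigra cytosol and mitochondria assayed by L-[3H]-citrulline formation, as pmol/mg protein/min. Seven experiments in triplicate, four SN each.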
# [5] = molecular target: T1, Nitric oxide synthase, inducible (Mus musculus) (UniProt P29477); experiment: Inhibition of cytosolic iNOS in stantia nigra isolated from MPTP-induced parkinson's disease C57/Bl6 mouse model assessed as L-[3H]citrulline per mg of protein at 20 mg/kg, b.w 1 hr before MPTP challenge after 32 hrs by liquid scintillation spectroscopy; format: organism-based; design: dose 20 mg/kg; summary of the method: as §1
# T1 sequence (whole entry): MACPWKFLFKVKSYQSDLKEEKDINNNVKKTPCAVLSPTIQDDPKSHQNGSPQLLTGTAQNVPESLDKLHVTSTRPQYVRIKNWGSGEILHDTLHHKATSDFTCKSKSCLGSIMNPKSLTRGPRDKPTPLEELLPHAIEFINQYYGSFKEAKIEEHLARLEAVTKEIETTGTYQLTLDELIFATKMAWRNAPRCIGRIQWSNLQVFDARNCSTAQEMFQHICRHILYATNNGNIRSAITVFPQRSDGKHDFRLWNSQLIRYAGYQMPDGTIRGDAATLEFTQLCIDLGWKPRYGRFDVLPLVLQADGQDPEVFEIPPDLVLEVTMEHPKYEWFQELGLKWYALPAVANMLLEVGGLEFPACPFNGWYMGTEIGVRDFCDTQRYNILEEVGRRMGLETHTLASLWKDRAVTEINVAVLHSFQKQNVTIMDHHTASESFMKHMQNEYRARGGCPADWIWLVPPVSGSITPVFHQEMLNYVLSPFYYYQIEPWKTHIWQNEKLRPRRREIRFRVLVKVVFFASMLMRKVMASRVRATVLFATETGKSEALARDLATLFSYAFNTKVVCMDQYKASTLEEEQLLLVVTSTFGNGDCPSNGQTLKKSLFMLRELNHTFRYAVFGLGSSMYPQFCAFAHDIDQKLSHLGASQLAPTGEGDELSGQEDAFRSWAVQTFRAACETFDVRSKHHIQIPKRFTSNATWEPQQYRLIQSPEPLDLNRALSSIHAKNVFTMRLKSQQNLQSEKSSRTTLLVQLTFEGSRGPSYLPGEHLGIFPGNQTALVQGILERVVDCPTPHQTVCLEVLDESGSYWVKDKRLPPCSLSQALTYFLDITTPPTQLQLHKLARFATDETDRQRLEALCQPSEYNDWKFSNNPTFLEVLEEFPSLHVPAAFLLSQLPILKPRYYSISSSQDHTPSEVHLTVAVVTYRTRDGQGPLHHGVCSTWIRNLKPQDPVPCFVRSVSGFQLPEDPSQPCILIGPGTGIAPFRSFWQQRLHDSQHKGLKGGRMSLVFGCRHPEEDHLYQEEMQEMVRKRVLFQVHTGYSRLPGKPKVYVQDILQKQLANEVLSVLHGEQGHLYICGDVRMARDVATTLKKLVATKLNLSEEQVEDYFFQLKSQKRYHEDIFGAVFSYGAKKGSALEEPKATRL
# [6] = molecular target: T1, Nitric oxide synthase, inducible (Mus musculus); experiment: Inhibition of inducible mitochondrial NOS in stantia nigra isolated from MPTP-induced parkinson's disease C57/Bl6 mouse model assessed as L-[3H]citrulline per mg of protein at 20 mg/kg, b.w 1 hr before MPTP challenge after 32 hrs by liquid scintillation spectroscopy; format: organism-based; design: dose 20 mg/kg; summary of the method: as §1
# [7] = molecular target: Nitric oxide synthase 1 (Mus musculus) (UniProt Q9Z0J4); experiment: Inhibition of cytosolic nNOS in stantia nigra isolated from MPTP-induced parkinson's disease C57/Bl6 mouse model assessed as L-[3H]citrulline per mg of protein at 20 mg/kg, b.w 1 hr before MPTP challenge after 32 hrs by liquid scintillation spectroscopy; format: organism-based; design: dose 20 mg/kg; summary of the method: as §1
# [8] = molecular target: Nitric oxide synthase 1 (Homo sapiens) (UniProt P29475); experiment: Inhibition of nNOS
# Chain of Nitric oxide synthase 1 (Homo sapiens) (P29475 whole entry): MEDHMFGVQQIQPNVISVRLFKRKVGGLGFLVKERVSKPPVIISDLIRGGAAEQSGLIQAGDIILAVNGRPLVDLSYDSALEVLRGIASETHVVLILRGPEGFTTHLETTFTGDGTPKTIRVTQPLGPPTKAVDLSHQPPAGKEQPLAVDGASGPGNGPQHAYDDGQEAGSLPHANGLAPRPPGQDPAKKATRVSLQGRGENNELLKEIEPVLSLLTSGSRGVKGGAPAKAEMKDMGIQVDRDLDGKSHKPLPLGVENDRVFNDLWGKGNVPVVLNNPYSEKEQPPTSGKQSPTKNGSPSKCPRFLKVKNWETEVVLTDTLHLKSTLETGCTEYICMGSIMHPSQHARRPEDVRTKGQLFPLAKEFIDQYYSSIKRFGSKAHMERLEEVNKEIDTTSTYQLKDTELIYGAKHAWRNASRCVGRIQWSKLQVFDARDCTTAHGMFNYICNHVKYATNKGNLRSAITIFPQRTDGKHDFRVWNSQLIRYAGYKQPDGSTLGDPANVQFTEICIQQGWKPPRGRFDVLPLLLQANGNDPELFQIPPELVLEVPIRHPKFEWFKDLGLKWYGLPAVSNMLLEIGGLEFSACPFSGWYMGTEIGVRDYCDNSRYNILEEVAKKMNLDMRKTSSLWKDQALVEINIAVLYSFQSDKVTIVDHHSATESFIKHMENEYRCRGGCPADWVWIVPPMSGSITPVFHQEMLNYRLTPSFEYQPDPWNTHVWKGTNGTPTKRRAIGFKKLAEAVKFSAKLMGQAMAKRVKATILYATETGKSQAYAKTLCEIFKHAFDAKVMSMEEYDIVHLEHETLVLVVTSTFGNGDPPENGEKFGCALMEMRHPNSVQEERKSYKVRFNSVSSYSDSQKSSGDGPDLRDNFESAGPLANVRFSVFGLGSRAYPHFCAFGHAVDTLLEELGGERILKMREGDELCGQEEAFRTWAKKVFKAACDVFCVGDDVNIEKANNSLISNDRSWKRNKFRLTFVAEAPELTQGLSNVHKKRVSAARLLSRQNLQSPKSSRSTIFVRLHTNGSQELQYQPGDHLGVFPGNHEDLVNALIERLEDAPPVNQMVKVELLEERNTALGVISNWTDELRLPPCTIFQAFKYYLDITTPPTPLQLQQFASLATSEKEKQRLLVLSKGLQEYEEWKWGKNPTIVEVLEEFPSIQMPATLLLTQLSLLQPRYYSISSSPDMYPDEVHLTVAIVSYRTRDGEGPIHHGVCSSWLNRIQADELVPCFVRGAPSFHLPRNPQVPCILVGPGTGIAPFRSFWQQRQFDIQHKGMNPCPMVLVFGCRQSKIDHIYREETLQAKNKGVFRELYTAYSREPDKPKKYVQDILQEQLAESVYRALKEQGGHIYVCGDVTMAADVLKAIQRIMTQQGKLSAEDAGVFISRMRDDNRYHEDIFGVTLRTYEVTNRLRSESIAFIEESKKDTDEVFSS
# Chain of Nitric oxide synthase 1 (Mus musculus) (Q9Z0J4 whole entry): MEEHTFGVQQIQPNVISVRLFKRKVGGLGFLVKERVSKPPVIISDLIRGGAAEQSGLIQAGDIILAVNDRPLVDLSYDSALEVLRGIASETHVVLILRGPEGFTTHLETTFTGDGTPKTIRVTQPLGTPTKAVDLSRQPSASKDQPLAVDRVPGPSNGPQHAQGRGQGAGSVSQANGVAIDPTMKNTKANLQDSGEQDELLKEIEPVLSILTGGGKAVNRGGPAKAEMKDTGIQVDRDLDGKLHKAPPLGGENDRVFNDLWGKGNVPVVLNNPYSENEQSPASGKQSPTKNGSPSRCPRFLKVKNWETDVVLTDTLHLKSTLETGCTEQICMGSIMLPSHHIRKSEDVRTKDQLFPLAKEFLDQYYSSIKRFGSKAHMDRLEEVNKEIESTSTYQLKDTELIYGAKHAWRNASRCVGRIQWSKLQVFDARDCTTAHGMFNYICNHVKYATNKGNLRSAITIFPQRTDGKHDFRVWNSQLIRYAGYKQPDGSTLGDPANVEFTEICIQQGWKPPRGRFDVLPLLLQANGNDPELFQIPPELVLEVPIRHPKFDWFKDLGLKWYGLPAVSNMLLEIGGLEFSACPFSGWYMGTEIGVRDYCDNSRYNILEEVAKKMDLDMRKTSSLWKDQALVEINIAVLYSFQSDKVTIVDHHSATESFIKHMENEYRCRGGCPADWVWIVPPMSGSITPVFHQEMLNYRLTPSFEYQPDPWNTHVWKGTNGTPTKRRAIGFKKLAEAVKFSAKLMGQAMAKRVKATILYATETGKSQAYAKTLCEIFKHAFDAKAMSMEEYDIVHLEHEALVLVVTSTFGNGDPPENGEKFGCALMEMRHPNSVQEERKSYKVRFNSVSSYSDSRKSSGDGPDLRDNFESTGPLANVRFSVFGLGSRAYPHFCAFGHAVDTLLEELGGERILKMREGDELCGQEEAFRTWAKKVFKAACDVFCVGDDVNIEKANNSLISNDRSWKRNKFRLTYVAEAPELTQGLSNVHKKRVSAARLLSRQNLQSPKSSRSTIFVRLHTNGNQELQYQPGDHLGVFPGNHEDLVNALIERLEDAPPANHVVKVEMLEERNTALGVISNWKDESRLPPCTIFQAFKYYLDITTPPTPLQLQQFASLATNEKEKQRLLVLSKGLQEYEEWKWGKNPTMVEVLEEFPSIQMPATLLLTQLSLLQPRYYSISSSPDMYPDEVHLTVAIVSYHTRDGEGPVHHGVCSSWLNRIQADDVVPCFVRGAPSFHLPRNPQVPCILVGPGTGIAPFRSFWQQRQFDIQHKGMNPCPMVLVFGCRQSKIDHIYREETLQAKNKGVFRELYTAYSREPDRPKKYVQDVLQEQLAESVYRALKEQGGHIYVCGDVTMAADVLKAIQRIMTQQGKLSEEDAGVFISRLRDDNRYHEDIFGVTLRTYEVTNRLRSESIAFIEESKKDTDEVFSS
# Chain of Nitric oxide synthase 1 (Rattus norvegicus) (P29476 whole entry): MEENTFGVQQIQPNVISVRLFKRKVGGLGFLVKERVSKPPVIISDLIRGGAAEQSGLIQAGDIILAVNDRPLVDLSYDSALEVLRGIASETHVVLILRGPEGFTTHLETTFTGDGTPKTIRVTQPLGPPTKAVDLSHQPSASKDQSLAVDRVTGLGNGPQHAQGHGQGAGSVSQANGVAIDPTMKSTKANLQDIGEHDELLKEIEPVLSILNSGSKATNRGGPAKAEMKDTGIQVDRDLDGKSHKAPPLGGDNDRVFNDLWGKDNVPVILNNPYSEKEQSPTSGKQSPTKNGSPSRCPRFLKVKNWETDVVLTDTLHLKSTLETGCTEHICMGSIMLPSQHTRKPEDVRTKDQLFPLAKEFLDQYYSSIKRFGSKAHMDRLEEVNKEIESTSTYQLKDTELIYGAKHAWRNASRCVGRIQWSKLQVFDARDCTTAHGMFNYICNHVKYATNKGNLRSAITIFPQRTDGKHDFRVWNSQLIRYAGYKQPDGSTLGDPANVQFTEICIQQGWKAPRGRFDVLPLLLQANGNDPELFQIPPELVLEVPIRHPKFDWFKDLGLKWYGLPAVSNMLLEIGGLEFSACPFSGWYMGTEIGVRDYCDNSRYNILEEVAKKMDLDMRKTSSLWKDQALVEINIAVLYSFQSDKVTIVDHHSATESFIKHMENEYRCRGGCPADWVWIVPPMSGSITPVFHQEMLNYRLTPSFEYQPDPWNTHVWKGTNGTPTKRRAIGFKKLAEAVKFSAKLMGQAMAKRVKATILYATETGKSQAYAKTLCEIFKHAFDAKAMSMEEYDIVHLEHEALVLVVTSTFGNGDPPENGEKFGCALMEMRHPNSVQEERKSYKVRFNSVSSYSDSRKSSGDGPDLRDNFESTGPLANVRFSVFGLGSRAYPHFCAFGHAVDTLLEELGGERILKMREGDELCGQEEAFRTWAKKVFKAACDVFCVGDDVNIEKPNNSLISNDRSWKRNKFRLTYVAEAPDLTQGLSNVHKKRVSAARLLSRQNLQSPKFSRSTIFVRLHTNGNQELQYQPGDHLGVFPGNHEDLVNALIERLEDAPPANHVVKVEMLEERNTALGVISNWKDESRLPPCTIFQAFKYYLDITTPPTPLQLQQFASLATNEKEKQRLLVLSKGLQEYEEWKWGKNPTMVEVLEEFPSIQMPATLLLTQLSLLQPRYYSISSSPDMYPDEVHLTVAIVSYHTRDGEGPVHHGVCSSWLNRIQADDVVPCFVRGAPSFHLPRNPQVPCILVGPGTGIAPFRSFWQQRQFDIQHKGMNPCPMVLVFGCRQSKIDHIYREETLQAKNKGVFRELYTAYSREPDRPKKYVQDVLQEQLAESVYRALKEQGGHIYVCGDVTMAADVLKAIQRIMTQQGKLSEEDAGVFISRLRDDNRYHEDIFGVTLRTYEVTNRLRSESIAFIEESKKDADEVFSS
Activity [1],inhibition [2],inhibition [3],Activity [4],Activity [5],Activity [6],Activity [7],inhibition [8],Compound
inactive,5.34%,34.5%,–,–,–,–,–,NC(=O)c1ccc(-c2cc(Cl)ccc2N)[nH]1
inactive,20.5%,4.15%,–,–,–,–,–,CCNC(=O)c1ccc(-c2ccccc2N)[nH]1
inactive,22.4%,8.89%,–,–,–,–,–,COc1ccc(N)c(-c2ccc(C(=O)NCc3ccccc3)[nH]2)c1
inactive,6.78%,43.5%,–,–,–,–,–,CCCNC(=O)c1ccc(-c2cc(OC)ccc2N)[nH]1
inactive,32.7%,–,9.95 pmol/min,5.78 pmol/min,7.46 pmol/min,65.5 pmol/min,–,CNC(=O)c1ccc(-c2ccccc2N)[nH]1
inactive,21.4%,32.5%,–,–,–,–,–,COc1ccc(N)c(-c2ccc(C(=O)NC3CC3)[nH]2)c1
inactive,7.53%,-0.01%,–,–,–,–,–,CCCCNC(=O)c1ccc(-c2ccccc2N)[nH]1
inactive,28.1%,7.52%,–,–,–,–,–,Nc1ccccc1-c1ccc(C(=O)NCc2ccccc2)[nH]1
inactive,26.2%,15.3%,–,–,–,–,–,COc1ccc(N)c(-c2ccc(C(=O)NC3CCCC3)[nH]2)c1
inactive,-1.1%,2.92%,–,–,–,–,–,Nc1ccccc1-c1ccc(C(=O)NC2CC2)[nH]1
–,–,–,–,–,–,–,Dose-dependent effect,COc1ccc(N)c(C(=O)CC(NC(C)=O)C(=O)O)c1 (stereo unspecified)
inactive,2.8%,33.4%,–,–,–,–,–,CCNC(=O)c1ccc(-c2cc(Cl)ccc2N)[nH]1
inactive,16%,9.56%,–,–,–,–,–,Cn1c(C(N)=O)ccc1-c1ccccc1N
–,–,–,–,–,–,–,Dose-dependent effect,COc1ccc(N)c(C(=O)CCNC(C)=O)c1
inactive,1.27%,17.1%,–,–,–,–,–,CNC(=O)c1ccc(-c2cc(Cl)ccc2N)[nH]1
inactive,13.2%,–,–,–,–,–,–,CCCNC(=O)c1ccc(-c2ccccc2N)[nH]1
inactive,26.2%,–,–,–,–,–,–,CNC(=O)c1ccc(-c2cc(OC)ccc2N)[nH]1
inactive,20.1%,8.44%,–,–,–,–,–,Nc1ccccc1-c1ccc(C(=O)NC2CCC2)[nH]1
inactive,7.2%,48.1%,–,–,–,–,–,Nc1ccc(Cl)cc1-c1ccc(C(=O)NC2CC2)[nH]1
inactive,3.33%,36.5%,–,–,–,–,–,CCCCNC(=O)c1ccc(-c2cc(Cl)ccc2N)[nH]1
inactive,8.95%,–,–,–,–,–,–,COc1ccc(N)c(-c2ccc(C(N)=O)[nH]2)c1
inactive,52.8%,5.36%,14.1 pmol/min,6.53 pmol/min,9.45 pmol/min,74.3 pmol/min,–,Nc1ccccc1-c1ccc(C(=O)NC2CCCC2)[nH]1
–,–,–,13.8 pmol/min,19 pmol/min,23.6 pmol/min,19.9 pmol/min,Dose-dependent effect,COc1ccc2[nH]cc(CCNC(C)=O)c2c1
inactive,3.07%,15%,–,–,–,–,–,NC(=O)c1ccc(-c2ccccc2N)[nH]1
inactive,17.2%,13.4%,–,–,–,–,–,Nc1ccccc1-c1ccc(C(=O)NC2CCCCC2)[nH]1

Compound,Activity [1],inhibition [2],inhibition [3],Activity [4],Activity [5],Activity [6],Activity [7],inhibition [8]
CN1CC=C(c2ccccc2)CC1,–,–,–,25.9 pmol/min,29.4 pmol/min,43.8 pmol/min,83.7 pmol/min,–
